Screening results deposited in PubChem BioAssay by The Scripps Research Institute Molecular Screening Center.
zfTRPN1 agonist: zebrafish TRPN1 channel agonists, primary screen, cell-based, HEK293, calcium fluorescence. activation, % at 3 µM. transient receptor potential cation channel N1 (TRPN1/NompC), Danio rerio. actives 0.18% (n = 220,000). AID 1424, 2008. HEK293 zebrafish TRPN1-YFP, Fluo-8 calcium fluorescence; 100% = response to 87 µM carbachol;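 active = activation above its plate's cutoff, the mean activation of test wells on that plate plus 3 SD, cut at about 19% in these data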;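 also: 0% = DMSO alone and 100% = 87 µM carbachol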
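System: zebrafish TRPN1-YFP in HEK293 cells / Dosing: 3 µM single point / Timing: dye loading 1 h at 37 °C, then 30 min room temperature / Signal: Fluo-8 calcium fluorescence, excitation 470-495 nm, emission 515-575 nm / Read-out basis: percent activation from peak over basal fluorescence ratio, control-normalized / Control set: high carbachol 87 µM, low DMSO alone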
V1aR counter: agonists of human V1a receptor, primary screen, counter-screen for OXTR agonist project, fluorescence, CHO-V1R cells; activation, % at 3 µM; Fluo-8 calcium fluorescence, agonist mode; 0% DMSO, 100% 3 nM vasopressin; AID 2797, 2010; actives 0.25% (n = 320,000);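 active = activation above the mean activation of all tested compounds plus 3 SD, per screening run, cut at about 20% in these data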;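 also: signal is peak over basal fluorescence ratio across a 100 second FLIPR read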
Target sequence (P37288 whole entry, looked up): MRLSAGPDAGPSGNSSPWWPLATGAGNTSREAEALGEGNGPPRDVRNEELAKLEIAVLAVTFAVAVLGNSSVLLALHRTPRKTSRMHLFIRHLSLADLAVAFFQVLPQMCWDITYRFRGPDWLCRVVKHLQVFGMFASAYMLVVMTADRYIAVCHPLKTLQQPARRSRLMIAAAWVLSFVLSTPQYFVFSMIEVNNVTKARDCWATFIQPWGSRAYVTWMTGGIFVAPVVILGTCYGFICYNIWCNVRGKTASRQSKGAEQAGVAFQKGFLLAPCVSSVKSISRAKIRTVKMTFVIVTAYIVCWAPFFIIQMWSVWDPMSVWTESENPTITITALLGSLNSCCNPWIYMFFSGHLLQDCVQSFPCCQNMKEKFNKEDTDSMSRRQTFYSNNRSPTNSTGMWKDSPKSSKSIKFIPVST
TRPML3 ag: human TRPML3 channel agonists, primary screen, cell-based, HEK293 TRPML3-YFP, Fluo-8 calcium fluorescence, 3 µM; Mucolipin-3 (Homo sapiens), Q8TDD5; 100% = the carbachol control signal; activation, % at 3 µM; actives 0.29% (n = 220,000);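 active = activation above its plate's cutoff, the mean activation of the plate's test wells plus 3 SD, cut at about 12% in these data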;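 also: 0% = DMSO only wells and 100% = carbachol wells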
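Test system – HEK293 line with stable expression of human TRPML3-YFP channel · Control set – carbachol 87 µM final as high control (100%), DMSO as low control (0%) · Signal – Fluo-8 calcium dye fluorescence, ex 470-495, em 515-575 nm · Incubation – 1-h 37 °C dye load, 5-s basal, 120-s post-compound reads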
OXTR ag: human OXTR agonists, primary screen, fluorescence, CHO-OTR cells, Fluo-8 calcium. AID 2435, 2010. actives 0.32% (n = 320,000). Fluo-8 calcium fluorescence; normalized: DMSO 0%, oxytocin 100%. activation, % at 3 µM;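 active = activation above the mean of all tested compounds plus 3 SD, cutoff set per screening run, cut at about 20% in these data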;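 also: peak over basal fluorescence ratio from a 100 s FLIPR kinetic read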
OXTR potentiator: human OXTR potentiators, primary screen, fluorescence, CHO-OTR cells, Fluo-8 calcium; actives 0.061% (n = 320,000); AID 2445, 2010; Oxytocin receptor (Homo sapiens), P30559; Fluo-8 calcium fluorescence, potentiator mode; 0% = oxytocin EC15, 100% = EC100; activation, % at 3 µM;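 active = activation above that plate's cutoff, the mean activation of tested compounds plus 3 SD, cut at about 6.6% in these data, passing the limit was not always enough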;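 also: 100% uses oxytocin at 75 nM as the full agonist control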
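Assay system: CHO cell line stably expressing human OTR. Reagent: EC15 oxytocin agonist. Dosing: single dose, 3.0 µM nominal final compound concentration. Timing: compound 6 min at room temperature before oxytocin, 100 s read. Signal: kinetic Fluo-8 calcium fluorescence. Controls: oxytocin EC15 low and EC100 high.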
OXTR ag confirm: human OXTR agonists, confirmation, fluorescence, CHO-OTR cells, triplicate. Fluo-8 calcium fluorescence, agonist. activation, % at 3 µM. actives 20% (n = 390). shares compounds with OXTR ag;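 active = mean activation above about 20% derived from the earlier single-dose screen, limit read from the data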;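 also: peak over minimum fluorescence ratio per well during a 100 second FLIPR read; 0% = DMSO alone and 100% = oxytocin high control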
V1aR counter 3x: V1a receptor agonists, calcium signal, counter-screen for OXTR agonist project, triplicate, fluorescence, CHO-V1R cells; shares compounds with OXTR ag; Fluo-8 calcium fluorescence; activation, % at 3 µM; actives 10% (n = 390);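 active = mean activation over triplicate exceeds the hit threshold set in the earlier primary screen, cut at about 20% in these data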;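 also: peak over basal fluorescence ratio within a 100 second read; 0% = DMSO alone and 100% = 3 nM vasopressin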
* hit, by the source's call; · = not tested or not shown. In the library only some 0.58% were active in any assay of this set; here they are far more common.

SMILES	zfTRPN1 agonist	V1aR counter	TRPML3 ag	OXTR ag	OXTR potentiator	OXTR ag confirm	V1aR counter 3x
O=C(c1ccc(S(=O)(=O)Nc2ccc(F)cc2)cc1)N1CCN(c2ccccn2)CC1	10	13	6	21*	-16	14	12
CCOC(=O)c1ccc2c(c1)N(CC)/C(=C\C=C1/SC(=S)N(CC)C1=O)N2CC	0	·	0	·	·	·	·
COc1ccc(OCC(O)Cn2c(=N)n(Cc3ccccc3)c3ccccc32)cc1 (stereo not given)	-1	12	-1	17	-6	·	·
CN(c1ccc(OCC(=O)OCC(=O)Nc2ccccc2F)cc1)S(=O)(=O)c1cccs1	3	10	2	13	-16	·	·
Cc1nc2c(c(=O)c3ccccc3n2C)c(=O)n1C1CCCCCC1	14	12	0	20*	-12	9	2
CCOc1ccc(/C=C/C2=Cc3c(sc(NC(=O)CSc4n[nH]c(N)n4)c3C#N)C(C)(C)C2)cc1	7	9	3	27*	2	12	7
CC(C)(CNC(=O)c1ccc(S(=O)(=O)Nc2ccc(Cl)cc2)cc1)N1CCOCC1	·	15	·	21*	-12	10	6
CC(C)Cn1c(N)c(C(=O)COC(=O)c2ccc3c(c2)OCCO3)c(=O)n(C)c1=O	6	13	1	20*	-24	9	9
CC(Sc1ccc(Cl)cc1)C(=O)Nc1ccc(S(=O)(=O)N2CCOCC2)cc1 (stereo not given)	9	13	6	29*	-23	21*	10
Oc1ccccc1CNc1cnc2ccccc2c1	3	13	1	22*	-14	13	13
c1cc2c(cc1C1CCCCC1)c1c3n2CCCNC3CCC1 (stereo not given)	5	18	1	26*	-2	1	1
CCn1c(=O)c(C(=O)Nc2ncccc2C)c(O)c2ccccc21	14	20	3	32*	-6	6	33*
COC(=O)c1ccc(CN(c2ccccc2Cl)S(C)(=O)=O)cc1	-2	1	0	-1	-8	·	·
CN(Cc1cccs1)C(=O)c1cccc(S(=O)(=O)N2CCCCCC2)c1	·	3	·	2	-2	·	·
CC(C)(C)N(NC(=O)Nc1ccc(F)cc1)C(=O)c1ccccc1	1	1	0	0	-2	·	·
Cc1cccc(OCC(=O)NNC(=O)c2ccccc2OCc2c(C)noc2C)c1	·	2	·	-1	0	·	·
c1ccc2c(c1)NC1(CCCCCC1)n1c-2nc2ccccc21	0	-1	1	-2	7	·	·
O=C(NC1CCCC1)C(c1cccs1)N(CC1CCCO1)C(=O)Cc1cccs1 (stereo not given)	1	-1	0	20*	-13	-1	1
N=c1n(CC(=O)c2ccc(Br)s2)c2ccccc2n1Cc1ccccc1	2	19	2	23*	-23	22*	13
CCc1ccc(Nc2n[n+](-c3ccccc3)c(-c3ccc(N(CC)CC)cc3)s2)cc1	·	17	·	40*	-18	71*	101*
Cn1ncc2c(Nc3ccc4ccccc4c3)ncnc21	0	0	0	-2	-14	·	·
N=C1/C(=C/c2coc3ccccc3c2=O)C(=O)N=C2SC(c3ccco3)=NN12	15	5	6	11	2	·	·
CCOc1ccc(S(=O)(=O)Nc2ccc(C(=O)N3CCCC3)cc2)cc1	·	3	·	4	-9	·	·
COc1ccc(C(CCN2CCCC(C)C2)c2c(OC)cc(OC)c3c(-c4ccccc4)cc(=O)oc23)cc1 (stereo not given)	·	16	·	22*	-12	2	3
